Shown are actives, neighbours in structure and some others; about 2.1% of the full set was active somewhere.
INS-1E GSIS act = primary screen for activators of insulin secretion dependent on glucose, INS-1E cells, GLuc reporter luminescence. INS-1E GLuc reporter insulin secretion, 2-3 h. activation, % at 16.6 µM. 370,000 tested, 0.61% active. AID 743287;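 active = lowest replicate activation of at least 40%, so every replicate reaches that level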;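 note: 0% = median of neutral control wells and 100% = median of IBMX positive control wells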
PAX8 inh HTS = lowers PAX8-driven luciferase in RMG-I cells. inhibition, % at 12.6 µM. AID 652154. RMG-I TPO-luciferase reporter, SteadyGlo, 24 h. 360,000 tested, 1.2% active;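 active = mean replicate inhibition at least 60% with every replicate also reaching 60%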;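 note: luciferase light reporting Pax8 driven TPO promoter activity; plate controls were median of neutral control wells for no effect and mitoxantrone controls for full effect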
MLL AF4-AF9 inh = inhibitors of human MLL-AF4/AF9 interaction; AID 651704; 350,000 tested, 0.47% active; inhibition, % at 10 µM; AlphaScreen, biotin-AF4 peptide binding to FLAG-AF9; P42568;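 active = every replicate reaching a set inhibition limit, whatever the replicate mean, cut at about 25% in these data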;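 note: 0% = plate neutral control median and 100% = total signal loss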
Target sequence (P42568 whole entry, looked up): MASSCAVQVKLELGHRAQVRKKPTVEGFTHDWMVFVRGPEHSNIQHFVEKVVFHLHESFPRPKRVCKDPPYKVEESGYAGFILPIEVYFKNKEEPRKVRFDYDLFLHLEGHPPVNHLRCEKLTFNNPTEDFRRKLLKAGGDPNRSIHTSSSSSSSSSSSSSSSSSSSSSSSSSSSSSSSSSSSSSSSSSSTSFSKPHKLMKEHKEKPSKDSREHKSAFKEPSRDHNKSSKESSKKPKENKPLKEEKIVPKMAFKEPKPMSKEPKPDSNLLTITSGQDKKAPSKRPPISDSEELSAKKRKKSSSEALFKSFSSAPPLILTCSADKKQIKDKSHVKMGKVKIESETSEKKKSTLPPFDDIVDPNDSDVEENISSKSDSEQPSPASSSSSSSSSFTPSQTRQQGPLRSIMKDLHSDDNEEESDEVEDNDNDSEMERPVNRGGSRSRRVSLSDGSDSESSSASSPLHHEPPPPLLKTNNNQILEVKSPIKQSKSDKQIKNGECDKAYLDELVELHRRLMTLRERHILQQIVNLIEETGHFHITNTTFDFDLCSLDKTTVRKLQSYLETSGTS
EWS-Fli inh = EWS/Fli transcriptional activity inhibition; inhibition, % at 12.6 µM; A673 NR0B1-luciferase reporter, viability-normalised; 350,000 tested, 0.67% active;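 active = mean inhibition of at least 50% after viability correction, with every replicate also passing that limit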;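 note: firefly luciferase signal divided by Alamar Blue viability fluorescence both relative to DMSO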
PGC1a acetyl inh = PGC1a acetylation modulation, inhibitor mode. 350,000 tested, 0.17% active. inhibition, % at 15.6 µM. U2OS PGC1a acetylation, AlphaScreen anti-acetyl-lysine; with virally co-expressed GCN5 acetyltransferase. AID 651687;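 active = every replicate shows inhibition of at least 40%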;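 note: 0% = neutral control wells and 100% = positive control wells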
XiGFP reactiv = activators of X-chromosome reactivation in mouse fibroblasts; 360,000 tested, 0.055% active; AID 743238; XiGFP mouse fibroblasts, % GFP-positive cells imaging, 3 d; cells co-treated with 5-aza-dC sensitizer; scaled so ellipticine positive control = 100%; activation, % at 7.58 µM;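 active = mean normalized replicate activation at least 10% and every replicate at or above 10%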;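 note: 0% = median of on-plate neutral control wells and 100% = ellipticine 6 µM median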
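Material: XiGFP fibroblasts, SV40-immortalized. Buffer or medium: DMEM plus 5-aza-dC sensitizer. Compound: single concentration per compound, delivered by pin transfer. Times: 3 days compound exposure. Controls: ellipticine 6 µM.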
* marks the source's active call; other numbers are inactive results; ? = inconclusive; nt = not tested or not shown.

SMILES | INS-1E GSIS act | PAX8 inh HTS | MLL AF4-AF9 inh | EWS-Fli inh | PGC1a acetyl inh | XiGFP reactiv
c1csc(C2Nc3ccccc3-c3nc4ccccc4n32)c1 (centres undefined) | 5.7 | -155.4 | nt | nt | nt | 0.0
C[C@H](CO)N1C[C@H](C)[C@H](CN(C)CC2CCCCC2)OCCCC[C@H](C)Oc2ccc(NS(=O)(=O)c3ccc(Cl)cc3)cc2C1=O | -6.0 | 29.5 | nt | 64.9* | 7.5 | 0.0
COc1ccccc1NC(=O)c1oc2ccccc2c1NC(=O)c1cc(OC)c(OC)c(OC)c1 | -4.4 | nt | -26.6 | 60.3* | 4.3 | nt
C[C@@H]1CN([C@@H](C)CO)C(=O)c2cccc(NC(=O)Nc3ccc(C(F)(F)F)cc3)c2O[C@@H]1CN(C)CC1CCCCC1 | nt | nt | 8.0 | 60.6* | -6.7 | -0.1
Cc1ccc(-n2c(=O)c3ccc(C(=O)NCc4ccco4)cc3n(Cc3ccccc3C#N)c2=O)cc1 | 5.9 | 76.1* | -9.3 | 6.4 | nt | 0.1
CC(C)(C)c1ccc(C(=O)NCCN2CCOCC2)cc1 | -4.4 | -2.2 | nt | -13.4 | 64.8* | 0.3
COC(=O)c1cc2nc(-c3ccc(OC)c(OC)c3)cc(C(F)(F)F)n2n1 | nt | nt | nt | nt | -15.8 | nt
C[C@@H]1CCCCO[C@@H](CN(C)C(=O)Nc2ccc(F)cc2)[C@H](C)CN([C@H](C)CO)C(=O)c2cc(NS(=O)(=O)c3ccc(Cl)cc3)ccc2O1 | -11.6 | 91.3* | -3.0 | 9.1 | 5.3 | 0.3
CCn1cc([N+](=O)[O-])c(C(=O)Nc2ccc3c(c2)OCCO3)n1 | nt | nt | nt | nt | 4.7 | nt
CN(c1ccccc1)S(=O)(=O)c1ccc(NC(=O)c2nc(S(C)(=O)=O)ncc2Cl)cc1 | 35.8 | 132.8* | -1.4 | 57.6* | nt | 0.0
O=C(N/N=C/c1ccc([N+](=O)[O-])o1)c1ccc(O)cc1 | nt | 18.9 | -0.9 | 64.6* | -64.4 | 0.2
CC(C)NC(=O)N(C)C[C@@H]1Oc2ccc(NC(=O)Cc3cn(C)c4ccccc34)cc2C(=O)N([C@@H](C)CO)C[C@H]1C | 11.0 | 10.7 | 1.1 | 0.3 | 0.9 | 0.0
CC[C@H](C)Cc1cn([C@@H](CCCCN)C(=O)NCCCCCCCCCCC(=O)N2CCNCC2)nn1 | 40.5* | -4.5 | ? | -8.1 | nt | 0.0
O=C1[C@@H]2[C@H](C(=O)N1c1ccccc1)[C@@]13COC[C@H](c4ccccc4)N1C(=O)[C@]2(C(=O)NCc1ccccc1)O3 | nt | 14.8 | 1.1 | 5.3 | 1.9 | nt
C=C1N(C)c2cc([N+](=O)[O-])c(N)cc2C1(C)C | -15.8 | 5.1 | 47.5* | -0.5 | 15.6 | 0.2
O=C(O)c1ccccc1NC(c1ccccc1)c1ccc2cccnc2c1O (centres undefined) | nt | 70.9* | 11.7 | 27.2 | 36.8 | 1.2
CN1c2ccc(-c3cccc(C#N)c3)cc2[C@@H]2[C@@H](CCN2S(=O)(=O)c2ccccc2)[C@@H]1CO | -0.7 | -1.4 | -2.7 | 7.7 | -5.3 | 0.9
COc1cccc(NC(=O)c2nc(S(C)(=O)=O)ncc2Cl)c1 | 54.4* | 11.3 | -13.7 | 59.1* | nt | 0.4
COC(=O)C1=C(C)N(Cc2ccc(C(F)(F)F)cc2)C(=NCC2CC2)NC1c1ccccc1 (centres undefined) | 60.4* | 21.6 | 6.9 | 6.4 | nt | -0.1
Cc1ccc2ccc(C(Nc3ccccc3)c3ccccc3)c(O)c2n1 (centres undefined) | -27.0 | 70.2* | 6.1 | -15.3 | nt | 0.0
[O-]/[N+](=C\c1ccc(F)cc1)c1ccccc1 | 58.1* | nt | nt | nt | 27.9 | nt
CC(=O)c1cccc(NC(=O)c2ccccc2-c2ccccc2C(=O)O)c1 | nt | -25.5 | -2.3 | 4.4 | 6.7 | 0.0
O=C(NCCCN1CCOCC1)c1ccc(Br)cc1 | nt | nt | nt | nt | 2.7 | nt
COc1ccc(C#Cc2ccc([C@H]3[C@H]4CN(C(=O)Nc5ccccc5F)CCCCN4[C@H]3CO)cc2)cc1 | 20.2 | -24.8 | -6.1 | -7.0 | 3.8 | 0.1
CCN1CCc2c(sc(NC(=O)Cc3ccccc3)c2C(N)=O)C1 | nt | 3.7 | -6.3 | 2.6 | nt | 0.1
SMILES | INS-1E GSIS act | PAX8 inh HTS | MLL AF4-AF9 inh | EWS-Fli inh | PGC1a acetyl inh | XiGFP reactiv
COC(=O)[C@]12CCCCC=C1N(Cc1cccc3ccccc13)C(=O)[C@H](CC(=O)N1CCN(C(=O)c3ccco3)CC1)C2 | -41.1 | 92.4* | 10.5 | 0.0 | nt | -0.1
Cc1cccc(CCNC(=O)Cc2ccc(NC3=NC4CS(=O)(=O)CC4S3)cc2)c1 (centres undefined) | -5.9 | -7.3 | 47.0* | 2.3 | -3.3 | -0.1
O=C(C[C@H]1C[C@H]2c3cc(NS(=O)(=O)c4ccc(F)cc4)ccc3O[C@H]2[C@H](CO)O1)NCC1CC1 | -12.6 | 10.7 | nt | -9.2 | 2.9 | 0.0
COc1ccc(-c2ccncc2)cc1OC | 107.4* | -43.1 | -4.9 | -0.1 | nt | 0.3
CCOc1ccc(CCNC(=O)COC(=O)/C=C/c2ccc(OC)c(OC)c2)cc1OCC | 3.1 | -10.3 | 5.0 | nt | nt | 0.0
C[C@H](CO)N1C[C@H](C)[C@H](CN(C)C(=O)Nc2ccccc2)Oc2ccc(NC(=O)Nc3ccc(C(F)(F)F)cc3)cc2C1=O | -6.8 | 74.0* | 0.1 | 0.4 | 0.4 | -0.9
O=C1CC(=O)Nc2cc(S(=O)(=O)NCc3cccs3)ccc2N1 | 41.4* | 47.8 | -1.0 | -6.1 | -1.3 | 0.2
Cc1ccc(S(=O)(=O)N(C)C[C@H]2Oc3ccc(NC(=O)Nc4ccc(C(F)(F)F)cc4)cc3CC(=O)N([C@@H](C)CO)C[C@H]2C)cc1 | -3.5 | 98.9* | -3.3 | -7.5 | 3.2 | -0.5
COC(=O)/C(=N/Nc1ccc(C)cc1)N1CCCc2ccccc21 | -6.5 | 10.2 | 17.2 | -25.2 | nt | 0.0
CN(C)N=Nc1nc[nH]c1C(N)=O | -13.4 | 102.5* | -4.5 | -3.1 | -3.9 | 0.1
CO[C@@H]1CN(C)C(=O)c2ccc(NS(=O)(=O)CC(F)(F)F)cc2OC[C@@H](C)N(Cc2ccccn2)C[C@H]1C | -5.3 | -16.3 | -11.3 | -5.7 | nt | 0.0
COc1ccc(OC)c(NC(=O)CN2C(=O)COc3ccc(S(=O)(=O)N4CCCC4)cc32)c1 | 6.7 | 9.0 | 34.7* | nt | -14.4 | 0.0
COC(=O)c1ccc(Cn2c(O)c(N=NC(N)=S)c3ccccc32)o1 | 64.4* | 3.8 | 3.7 | 20.8 | 1.8 | 0.6
CCOc1ccccc1NC(=O)Cn1nc(-c2ccco2)ccc1=O | 9.7 | 9.4 | 2.7 | -0.4 | nt | 0.2
O=C(CC1CC1)N[C@H]1CC[C@@H](CCNS(=O)(=O)c2ccc(F)cc2)O[C@H]1CO | 5.2 | -6.7 | -2.7 | 0.6 | -7.0 | -0.3
Cc1cc(/C=N/NC(=O)c2c(Br)cnn2C)c(C)n1-c1cccc(Br)c1 | 44.4 | 77.3* | 9.3 | -5.1 | nt | 0.0
C[C@@H]1CN([C@H](C)CO)C(=O)Cc2cc(NC(=O)Nc3ccc(C(F)(F)F)cc3)ccc2O[C@@H]1CN(C)S(=O)(=O)c1ccc(Cl)cc1 | -8.8 | nt | -3.3 | -6.6 | 5.5 | -0.7
C[C@H](CO)N1C[C@H](C)[C@H](CN(C)Cc2ccccc2)OCc2ccccc2-c2ccccc2C1=O | 5.4 | nt | 2.5 | 69.7* | -3.7 | 0.2
O=C(Nc1cc(F)ccc1F)N1CC(=O)N2[C@H](CO)[C@H](c3ccc(C#CC4CCCC4)cc3)[C@@H]2C1 | -13.8 | 22.0 | 1.6 | 2.9 | 5.1 | 0.0

Compound activity: PubChem BioAssay, Broad Institute
